Measurements: ChEMBL document CHEMBL1149793, “1,8-Naphthyridines VI. Synthesis and anti-inflammatory activity of 5-(alkylamino)-N,N-diethyl[1,2,4]triazolo[4,3-a][1,8]naphthyridine-6-carboxamides with a new substitution pattern on the triazole ring” (2008)

Legend:
Type in all cases: functional
Rattus norvegicus [1] = assay: Antiinflammatory activity against carrageenan-induced edema in Sprague-Dawley rat at 25 mg/kg, po
Outline: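 Oral gavage dosing as a homogenized suspension in 0.5% carboxymethylcellulose (1 mL/100 g); controls got vehicle; indomethacin 6 mg/kg p.o. positive control. After 60 min, 0.1 mL 1% carrageenan in saline injected into the right hind plantar surface. Paw volume read by water displacement to the lateral malleolus at injection and 2 h later; the difference is edema. % inhibition vs controls; Student's t-test.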

Mus musculus = assay: Analgesic activity against acetic acid-induced writhing in mouse at 3.12 mg/kg
Rattus norvegicus [2] = assay: Antiinflammatory activity against carrageenan-induced edema in Sprague-Dawley rat at 200 mg/kg, po
Outline: (§1)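 Rats were dosed orally by gastric intubation with a homogenized suspension in 0.5% carboxymethylcellulose (1 mL/100 g); controls received vehicle alone. After 60 min, 0.1 mL of 1% carrageenan in saline was injected into the plantar surface of the right hind paw. Paw volume was measured by water displacement at injection and 2 h later. Edema was taken as the difference, with % inhibition versus controls (mean ± SD, Student's t-test).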

Rattus norvegicus [3] = assay: Antiinflammatory activity against carrageenan-induced edema in Sprague-Dawley rat at 100 mg/kg, po; outline: as §1
Rattus norvegicus [4] = assay: Antiinflammatory activity against carrageenan-induced edema in Sprague-Dawley rat at 50 mg/kg, po; outline: as §1
Rattus norvegicus [5] = assay: Antiinflammatory activity against carrageenan-induced edema in Sprague-Dawley rat at 6 mg/kg, po; outline: as §1

SMILES | inhibition in vivo at 200 mg/kg (Rattus norvegicus [2]) | other results
CCN(CC)C(=O)c1c(NCC(C)C)c2cccnc2n2c(C(C)C)nnc12 | – | inhibition in vivo at 25 mg/kg (Rattus norvegicus [1]): 61%
CCN(CC)C(=O)c1c(N2CCN(C)CC2)c2cccnc2n2c(C(C)C)nnc12 | – | Activity (Mus musculus): 85%
CCc1nnc2c(C(=O)N(CC)CC)c(N(CC)C(=O)c3cccnc3)c3cccnc3n12 | 51% | inhibition in vivo at 100 mg/kg (Rattus norvegicus [3]): 31%
CCN(CC)C(=O)c1c(N(CC(C)C)C(C)=O)c2cccnc2n2c(C(C)C)nnc12 | 5% | –
CCOC(=O)Cc1nnc2c(C(=O)N(CC)CC)c(NCC(C)C)c3cccnc3n12 | 65% | inhibition in vivo at 50 mg/kg (Rattus norvegicus [4]): 21%; inhibition in vivo at 100 mg/kg (Rattus norvegicus [3]): 35%
CCN(CC)C(=O)c1c(NCC(C)C)c2cccnc2n2c(C(=O)N(CC)CC)nnc12 | 60% | inhibition in vivo at 100 mg/kg (Rattus norvegicus [3]): 30%
CCCN(CCC)C(=O)c1nnc2c(C(=O)N(CC)CC)c(NCC(C)C)c3cccnc3n12 | 35% | –
CCCCNc1c(C(=O)N(CC)CC)c2nnc(CC(=O)NCC(C)C)n2c2ncccc12 | 0% | –
CCN(CC)C(=O)c1c(NCC(C)C)c2cccnc2n2c(CC(=O)Nc3nccs3)nnc12 | 18% | –
CCOC(=O)C(C)c1nnc2c(C(=O)N(CC)CC)c(NCC(C)C)c3cccnc3n12 (stereo not given) | 12% | –
CCN(CC)C(=O)c1c(NCC(C)C)c2cccnc2n2c(CC(=O)NCC(C)C)nnc12 | 18% | –
CCOC(=O)c1nnc2c(C(=O)N(CC)CC)c(NCC(C)C)c3cccnc3n12 | 20% | –
CCNc1c(C(=O)N(CC)CC)c2nnc(C(C)C)n2c2ncccc12 | – | inhibition in vivo at 25 mg/kg (Rattus norvegicus [1]): 61%
CCN(CC)C(=O)c1c(Cl)c2cccnc2n2c(C(=O)N(C(C)C)C(C)C)nnc12 | 30% | –
CCNc1c(C(=O)N(CC)CC)c2nnc(CC(=O)OCC)n2c2ncccc12 | 0% | –
COc1ccc2c(c1)c(CC(=O)O)c(C)n2C(=O)c1ccc(Cl)cc1 [INDOMETHACIN] | – | inhibition in vivo at 6 mg/kg (Rattus norvegicus [5]): 92%
